Screening results (PubChem BioAssay)
CXCR6 inh: CXCR6 receptor inhibitors, primary screen, cell-based, beta-arrestin, luminescence, CHO-K1 PathHunter, 1536-well. C-X-C chemokine receptor type 6 (Homo sapiens), O00574. inhibition, % at 20 µM. actives 0.36% (n = 360,000); in the data active = inhibition above about 34%, passing the limit was not always enough;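 note: antagonist mode with CXCL16 agonist at 10 nM final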
EBI2 block: EBI2 receptor antagonists, beta-arrestin recruitment, primary screen, cell-based, luminescence, 7a,25-OHC stimulation, uHTS. 7a,25-OHC stimulated. inhibition, % at 5 µM. actives 0.81% (n = 360,000). AID 651636, 2012; in the data active = inhibition above about 38%;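 note: enzyme fragment complementation signal reports receptor beta-arrestin coupling in cells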
Beta2AR agonist: beta2AR agonists driving receptor internalization, primary screen, cell-based, FAP fluorogen, flow cytometry; Am2.2-beta2AR cells; response, % (no concentration beside the values); actives 0.43% (n = 340,000); AID 504454, 2011;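 active = response above a set limit, near 3 SD of response in nonfluorescent compounds, cut at about 42% in these data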
Target sequence (P07550 whole entry, looked up): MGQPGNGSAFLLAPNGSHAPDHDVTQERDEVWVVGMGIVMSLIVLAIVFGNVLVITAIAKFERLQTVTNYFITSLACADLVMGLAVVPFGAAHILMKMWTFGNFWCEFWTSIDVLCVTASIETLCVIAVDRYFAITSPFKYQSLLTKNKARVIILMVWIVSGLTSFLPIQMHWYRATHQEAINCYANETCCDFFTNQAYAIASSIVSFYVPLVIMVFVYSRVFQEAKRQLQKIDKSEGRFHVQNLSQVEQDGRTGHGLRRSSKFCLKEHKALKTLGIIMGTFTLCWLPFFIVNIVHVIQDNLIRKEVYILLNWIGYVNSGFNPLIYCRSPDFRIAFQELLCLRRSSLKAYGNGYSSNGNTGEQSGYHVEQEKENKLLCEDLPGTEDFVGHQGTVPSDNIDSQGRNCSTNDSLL
APJ agonist: agonists of human apelin receptor APJ, primary screen, CHO-K1 cells, PathHunter beta-arrestin, luminescence. activation, % at 20 µM. actives 0.11% (n = 330,000). 0% DMSO wells, 100% apelin. P35414;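 active = activation more than six SD over the plate average, tested at 20 µM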
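Test system: CHO-K1 APJ beta-arrestin complementation cell line. Amount: cell density 1000 per well. Controls: DMSO negative, 10 nM Apelin-13 positive. Signal: luminescent beta-gal fragment complementation, chemiluminescent substrate. Read-out basis: agonist-driven arrestin binding to APJ. Timing: compound stimulation 90 min at 25 °C, detection 60 min.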
CCR6 antag: CCR6 receptor antagonists, primary screen, cell-based, CHO-K1, luminescence, beta-arrestin, uHTS. AID 493098, 2011. C-C chemokine receptor type 6 (Homo sapiens), P51684. inhibition, % at 20 µM. actives 0.49% (n = 340,000). CHO-K1 CCR6 PathHunter beta-arrestin, CCL20-stimulated;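 active = compounds whose inhibition of the agonist-driven luminescence signal at 20 µM reaches about 50%, limit read from the data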;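 note: cells stimulated with CCL20 at 14 nM final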
APJ antag: antagonists of human apelin receptor APJ, primary screen, CHO-K1 cells, beta-arrestin complementation, luminescence; P35414; inhibition, % at 20 µM; actives 0.32% (n = 330,000); AID 2521, 2010;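 active = inhibition above about 40% at 20 µM, limit read from the data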;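 note: cells challenged with 10 nM apelin-13 agonist together with compound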
EBI2 conf: EBI2 antagonist hit retest, beta-arrestin, confirmation, cell-based, single concentration, luminescence, 7a,25-OHC stimulation | shares compounds with EBI2 block | 7a,25-OHC antagonism | inhibition, % at 5 µM | actives 29% (n = 2,400);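 active = inhibition of at least 50%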
EBI2 agonist: EBI2 agonist activity of antagonist hits, confirmation, counter-screen for EBI2 antagonist project, cell-based, single concentration, agonist mode, luminescence | 2,400 tested, under 10 active | EBI2-expressing cells, 60 min; 0% vehicle, 100% 7α,25-dihydroxycholesterol control | shares compounds with EBI2 block | activation, % at 5 µM;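 active = activation of at least 50%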
bGal cs: E. coli beta-galactosidase enzyme inhibition, confirmation, counter-screen for EBI2 antagonist project, biochemical, luminescence, single concentration. shares compounds with EBI2 block. purified beta-galactosidase, luminescent Galacton Star, 15 min. inhibition, % at 5 µM. actives 1% (n = 2,400);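 active = replicate-average signal at least 3 plate SD below neutral wells, shown as high inhibition, flagging enzyme-inhibiting false positives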;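 note: higher means stronger loss of beta-gal luminescence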
Of the large screens only hits and unclear results are named; the others gave an inactive call (follow-up assays come after a bar, where shown). A selection: hits, their analogues and other compounds. The true share with any hit is near 1.8%.

COC(=O)c1c(-c2ccsc2)sc2ccc(-c3cc(OC)c(OC)c(OC)c3)cc12	EBI2 block 55.2 | EBI2 conf inactive | EBI2 agonist inactive | bGal cs inactive
CSc1ccc(C(=S)N2CCN(C(c3ccccc3)c3ccccc3)CC2)cc1	EBI2 block 83 | EBI2 conf inactive | EBI2 agonist inactive | bGal cs inactive
O=C(Nc1ccc2c(c1)OCO2)c1ccc2sc([C@@H]3O[C@H](CO)[C@H](O)[C@H](O)[C@H]3O)nc2c1	none (no result: Beta2AR agonist, APJ agonist, CCR6 antag, APJ antag)
CSCCC(NC(=O)/C(=C/c1ccco1)NC(=O)c1ccc(Br)o1)C(=O)O (configuration not stated)	none
CC(NC(=O)/C(C#N)=C/c1ccco1)c1ccccc1 (configuration not stated)	none
Cc1ccccc1Oc1ncnc2oc(-c3ccccc3)cc12	EBI2 block 65 | EBI2 conf inactive | EBI2 agonist inactive | bGal cs inactive
N#CCOC(=O)c1cc(S(=O)(=O)N2CCCCC2)ccc1N1CCOCC1	none
Cc1ccc(CNC(=O)C2CCN(S(=O)(=O)c3ccc(Br)s3)CC2)cc1	EBI2 block 92 | EBI2 conf 61 | EBI2 agonist inactive | bGal cs inactive
O=S(=O)(c1ccc(NC(=S)NN=C(Cc2ccccc2)Cc2ccccc2)cc1)N1CCOCC1	EBI2 block 46 | EBI2 conf inactive | EBI2 agonist inactive | bGal cs inactive
COc1cc(-c2ccc3c(=O)c4ccccc4sc3c2)cc(OC)c1OC	EBI2 block 44.1 | EBI2 conf inactive | EBI2 agonist inactive | bGal cs inactive
COc1ccc(CCC(=O)NCCc2ccc(Cl)cc2)cc1	EBI2 block 43 | EBI2 conf inactive | EBI2 agonist inactive | bGal cs inactive
O=C(Cc1ccc(NC(=O)C2CCCN(C(=O)C3CCCC3)C2)cc1)Nc1cccc(C(=O)N2CCCC2)c1 (configuration not stated)	none (no result: APJ agonist, APJ antag)
COc1ccc(CCNC(=O)/C=C/c2cc(OC)c(OC)c(OC)c2)cc1OC	EBI2 block 37 | EBI2 conf inactive | EBI2 agonist inactive | bGal cs inactive
O=C(COC(=O)c1cc(S(=O)(=O)N2CCCCC2)ccc1N1CCOCC1)c1ccccc1Cl	EBI2 block 48 (no result: Beta2AR agonist, APJ agonist, CCR6 antag, APJ antag) | EBI2 conf 65 | EBI2 agonist inactive | bGal cs inactive
CC(Oc1ccc2oc3ccccc3c2c1)C(=O)NC12CC3CC(CC(C3)C1)C2 (configuration not stated)	EBI2 block 53.7 | EBI2 conf inactive | EBI2 agonist inactive | bGal cs inactive
O=Cc1cc2ccccc2nc1SCc1ccc(Cl)c(Cl)c1	none
CC1(C(=O)Nc2cnc3ccccc3c2)CCN1C(=O)c1ccccc1CCc1ccccc1 (configuration not stated)	EBI2 block 48 (no result: Beta2AR agonist, APJ agonist, CCR6 antag, APJ antag) | EBI2 conf inactive | EBI2 agonist inactive | bGal cs inactive
N/C(=N\OC(=O)c1ccc(Cl)c(Cl)c1)c1ccccn1	none
COc1ccc(-c2cc3nc(-c4ccccc4)cc(N4CCN(C(C)=O)CC4)n3n2)cc1	EBI2 block 45.6 (no result: Beta2AR agonist, APJ agonist, CCR6 antag, APJ antag) | EBI2 conf inactive | EBI2 agonist inactive | bGal cs inactive
O=C(Nc1nc(-c2ccc(Oc3ccccc3)cc2)cs1)C1=COCCO1	EBI2 block 74 | EBI2 conf inactive | EBI2 agonist inactive | bGal cs inactive
CCNC(=O)CC1C(=O)N(c2ccc(F)cc2)C(=O)N1Cc1ccccn1 (configuration not stated)	none
COc1ccc(-c2ccc(CN3C(C(C)C)C(=O)N(Cc4cn(CC5CCCCC5)nn4)CCS3(=O)=O)cc2)cc1OC (configuration not stated)	EBI2 block 44 (no result: Beta2AR agonist, APJ agonist, CCR6 antag, APJ antag) | EBI2 conf inactive | EBI2 agonist inactive | bGal cs inactive
CCCCn1nnnc1C(c1cc2ccccc2o1)N1CCN(C/C=C/c2ccccc2)CC1 (configuration not stated)	EBI2 block 62 (no result: Beta2AR agonist, APJ agonist, CCR6 antag, APJ antag) | EBI2 conf inactive | EBI2 agonist inactive | bGal cs inactive
COC(=O)c1c(NC(=O)c2nc3ccccc3s2)sc2c1CCN(C(C)=O)C2	none
CCc1ccc(NC(=O)c2ccc3c(c2)C(=O)N(CCOC)C3Nc2ccc(CC)cc2)cc1 (configuration not stated)	EBI2 block 64.8 | EBI2 conf 62.1 | EBI2 agonist inactive | bGal cs inactive
COc1ccc(C(=O)OCC(=O)NC(=O)NC2CCCC2)cc1OC	none
COc1ccc(-c2cc3nc(C)cc(N4CCN(C(=O)c5ccco5)CC4)n3n2)cc1	none (no result: Beta2AR agonist, APJ agonist, CCR6 antag, APJ antag)
CCC12CC1(C(=O)OC)C(=O)N1CCc3c([nH]c4ccccc34)C12 (configuration not stated)	none (no result: Beta2AR agonist, APJ agonist, CCR6 antag, APJ antag)
CCN1/C(=C2/SC(=S)NC2=O)Sc2ccccc21	none
Cc1ccc(/C=N/Nc2ccc3c(C(F)(F)F)cc(C(F)(F)F)nc3n2)cc1	EBI2 block 55 | EBI2 conf inactive | EBI2 agonist inactive | bGal cs inactive
CC(C)Nc1ncnc2c1ncn2[C@H]1CN(Cc2ccc(F)cc2)C[C@@H](CO)O1	EBI2 block 47 (no result: Beta2AR agonist, APJ agonist, CCR6 antag, APJ antag) | EBI2 conf 50 | EBI2 agonist inactive | bGal cs inactive
CCc1ccc(S(=O)(=O)/N=C2\C=CC(=O)c3ccccc32)cc1	none (no result: CXCR6 inh, EBI2 block, Beta2AR agonist, CCR6 antag)
CCSC1(SCC)N=C(N)C2(C#N)C(c3ccccc3)NC3=C(CCC3)C12C#N (configuration not stated)	none
O=C(COC(=O)c1cc([N+](=O)[O-])ccc1N1CCOCC1)c1ccc(OC(F)F)cc1OC(F)F	EBI2 block 44 | EBI2 conf inactive | EBI2 agonist inactive | bGal cs inactive
O=C(/C=C/c1ccc(Br)cc1)NC1CCCCCC1	EBI2 block 64 | EBI2 conf 61 | EBI2 agonist inactive | bGal cs inactive
CCOC(=O)C1=C(O)/C(=C/c2ccccn2)SC1=Nc1ccc(Cl)cc1	EBI2 block 88 | EBI2 conf 86 | EBI2 agonist inactive | bGal cs inactive
